# Where “and” joins values, the source holds several entries; their conditions need not be identical. Identical values can stand only once.
# System: U2OS
# Assay: Multiplex assay against U2OS
# Type: toxicity, cell-based
# Details: human
# In short: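 Tubulin, mitochondrial-mass and membrane-permeability phenotypes are per cents of healthy-nucleus cells. Cells were gated by CellPathfinder machine learning into Hoechst high-intensity objects or normal cells, normal cells into healthy, pyknosed or fragmented nuclei, and pyknosed cells into mitotic or apoptotic. Before that, live cells stained at seeding with Hoechst33342, BioTracker Green Microtubule Cytoskeleton Dye, MitoTracker Red and Annexin V Alexa Fluor 680 were imaged on a CQ1 microscope at 37°C and 5% CO2 after compound addition.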
# [1] = 12 h, 1 µM, compound concentration 1 uM
# [2] = 12 h, 10 µM, compound concentration 10 uM
# [3] = 24 h, 1 µM, compound concentration 1 uM
# [4] = 24 h, 10 µM, compound concentration 10 uM
# [5] = 48 h, 1 µM, compound concentration 1 uM
# [6] = 48 h, 10 µM, compound concentration 10 uM
smiles,measurement,setting,value
O=C(NCC(=O)N1CC[C@H](N[C@H]2CC[C@@](O)(c3ccc(-c4ncccn4)cn3)CC2)C1)c1cccc(C(F)(F)F)c1 [PF-4136309],Population Apoptotic (%),[1],79% and 93%
same,Population Fragmented Nuclei (%),[1],25% and 13%
same,Population Healthy Nuclei (%),[1],64% and 74%
same,Population Hoechst High Intensity Objects (%),[1],1% and 4%
same,Population Membrane Permeable-Phenotype (%),[1],6% and 11%
same,Population Mitochondria Different-Phenotype (%),[1],3% and 5%
same,Population Normal (%),[1],98% and 95%
same,Population Pyknosed Nuclei (%),[1],9% and 12%
same,Population Tubulin-Different-Phenotype (%),[1],4% and 8%
same,Total Cell Count,[1],249 and 138
same,Population Apoptotic (%),[2],68% and 60%
same,Population Fragmented Nuclei (%),[2],25% and 22%
same,Population Healthy Nuclei (%),[2],62% and 66%
same,Population Hoechst High Intensity Objects (%),[2],4% and 1%
same,Population Membrane Permeable-Phenotype (%),[2],15% and 25%
same,Population Mitochondria Different-Phenotype (%),[2],4% and 10%
same,Population Mitotic Cells (%),[2],31% and 40%
same,Population Normal (%),[2],95% and 98%
same,Population Pyknosed Nuclei (%),[2],12% and 11%
same,Population Tubulin-Different-Phenotype (%),[2],9% and 11%
same,Total Cell Count,[2],242 and 90
same,Population Apoptotic (%),[3],80% and 91%
same,Population Fragmented Nuclei (%),[3],22% and 16%
same,Population Healthy Nuclei (%),[3],69% and 76%
same,Population Hoechst High Intensity Objects (%),[3],1% and 3%
same,Population Membrane Permeable-Phenotype (%),[3],4% and 5%
same,Population Mitochondria Different-Phenotype (%),[3],2% and 4%
same,Population Mitotic Cells (%),[3],20% and 8%
same,Population Normal (%),[3],98% and 96%
same,Population Pyknosed Nuclei (%),[3],8% and 7%
same,Population Tubulin-Different-Phenotype (%),[3],2%
same,Total Cell Count,[3],304 and 169
same,Population Apoptotic (%),[4],83% and 75%
same,Population Fragmented Nuclei (%),[4],23% and 21%
same,Population Healthy Nuclei (%),[4],62% and 70%
same,Population Hoechst High Intensity Objects (%),[4],3% and 0%
same,Population Membrane Permeable-Phenotype (%),[4],10% and 15%
same,Population Mitochondria Different-Phenotype (%),[4],3% and 11%
same,Population Mitotic Cells (%),[4],16% and 25%
same,Population Normal (%),[4],96% and 99%
same,Population Pyknosed Nuclei (%),[4],13% and 7%
same,Population Tubulin-Different-Phenotype (%),[4],3% and 7%
same,Total Cell Count,[4],271 and 102
same,Population Apoptotic (%),[5],87% and 96%
same,Population Fragmented Nuclei (%),[5],14% and 12%
same,Population Healthy Nuclei (%),[5],74% and 75%
same,Population Hoechst High Intensity Objects (%),[5],2% and 3%
same,Population Membrane Permeable-Phenotype (%),[5],4% and 6%
same,Population Mitochondria Different-Phenotype (%),[5],3%
same,Population Mitotic Cells (%),[5],12% and 4%
same,Population Normal (%),[5],97% and 96%
same,Population Pyknosed Nuclei (%),[5],11%
same,Population Tubulin-Different-Phenotype (%),[5],3% and 4%
same,Total Cell Count,[5],443 and 224
same,Population Apoptotic (%),[6],69% and 92%
same,Population Fragmented Nuclei (%),[6],22% and 20%
same,Population Healthy Nuclei (%),[6],61% and 60%
same,Population Hoechst High Intensity Objects (%),[6],4% and 0%
same,Population Membrane Permeable-Phenotype (%),[6],9% and 15%
same,Population Mitochondria Different-Phenotype (%),[6],5% and 8%
same,Population Normal (%),[6],95% and 100%
same,Population Pyknosed Nuclei (%),[6],15% and 18%
same,Population Tubulin-Different-Phenotype (%),[6],4%
same,Total Cell Count,[6],360 and 138
CN1[C@@H](CC(=O)c2ccccc2)CCC[C@H]1C[C@H](O)c1ccccc1.Cl [LOBELINE HYDROCHLORIDE],Population Apoptotic (%),[1],43.24% and 34.78%
same,Population Fragmented Nuclei (%),[1],1.42% and 2.51%
same,Population Healthy Nuclei (%),[1],88.07% and 85.93%
same,Population Hoechst High Intensity Objects (%),[1],0%
same,Population Membrane Permeable-Phenotype (%),[1],0.97% and 2.34%
same,Population Mitochondria Different-Phenotype (%),[1],0% and 6.43%
same,Population Mitotic Cells (%),[1],56.76% and 65.22%
same,Population Normal (%),[1],100%
same,Population Pyknosed Nuclei (%),[1],10.51% and 11.56%
same,Population Tubulin-Different-Phenotype (%),[1],0.65% and 0.58%
same,Total Cell Count,[1],352 and 199
same,Population Apoptotic (%),[2],42.42% and 20%
same,Population Fragmented Nuclei (%),[2],1.15% and 1.84%
same,Population Healthy Nuclei (%),[2],91.26% and 82.82%
same,Population Hoechst High Intensity Objects (%),[2],0%
same,Population Membrane Permeable-Phenotype (%),[2],1.76% and 8.15%
same,Population Mitotic Cells (%),[2],57.58% and 80%
same,Population Normal (%),[2],100%
same,Population Pyknosed Nuclei (%),[2],7.59% and 15.34%
same,Population Tubulin-Different-Phenotype (%),[2],4.03% and 5.19%
same,Total Cell Count,[2],435 and 163
same,Population Apoptotic (%),[3],44.64% and 46.88%
same,Population Fragmented Nuclei (%),[3],0.81% and 1.97%
same,Population Healthy Nuclei (%),[3],87.88% and 85.43%
same,Population Hoechst High Intensity Objects (%),[3],0%
same,Population Membrane Permeable-Phenotype (%),[3],0.46% and 2.76%
same,Population Mitochondria Different-Phenotype (%),[3],0% and 6.91%
same,Population Mitotic Cells (%),[3],55.36% and 53.12%
same,Population Normal (%),[3],100%
same,Population Pyknosed Nuclei (%),[3],11.31% and 12.6%
same,Population Tubulin-Different-Phenotype (%),[3],0.69% and 0.92%
same,Total Cell Count,[3],495 and 254
same,Population Apoptotic (%),[4],28.79% and 39.39%
same,Population Fragmented Nuclei (%),[4],0.84% and 0.51%
same,Population Healthy Nuclei (%),[4],88.01% and 82.74%
same,Population Hoechst High Intensity Objects (%),[4],0%
same,Population Membrane Permeable-Phenotype (%),[4],0.96% and 1.23%
same,Population Mitotic Cells (%),[4],71.21% and 60.61%
same,Population Normal (%),[4],100%
same,Population Pyknosed Nuclei (%),[4],11.15% and 16.75%
same,Population Tubulin-Different-Phenotype (%),[4],2.11% and 2.45%
same,Population Apoptotic (%),[5],42.67% and 32.61%
same,Population Fragmented Nuclei (%),[5],2.46% and 2.85%
same,Population Healthy Nuclei (%),[5],89.17% and 86.22%
same,Population Hoechst High Intensity Objects (%),[5],0%
same,Population Membrane Permeable-Phenotype (%),[5],0.75% and 0.83%
same,Population Mitochondria Different-Phenotype (%),[5],0.13% and 5.79%
same,Population Mitotic Cells (%),[5],57.33% and 67.39%
same,Population Normal (%),[5],100%
same,Population Pyknosed Nuclei (%),[5],8.37% and 10.93%
same,Population Tubulin-Different-Phenotype (%),[5],1.25% and 0.55%
same,Total Cell Count,[5],896 and 421
same,Population Apoptotic (%),[6],41.41% and 48.72%
same,Population Fragmented Nuclei (%),[6],1.94% and 1.9%
same,Population Healthy Nuclei (%),[6],88.91% and 85.76%
same,Population Hoechst High Intensity Objects (%),[6],0%
same,Population Membrane Permeable-Phenotype (%),[6],1.66% and 1.85%
same,Population Mitochondria Different-Phenotype (%),[6],0.31% and 8.86%
same,Population Mitotic Cells (%),[6],58.59% and 51.28%
same,Population Normal (%),[6],100%
same,Population Pyknosed Nuclei (%),[6],9.15% and 12.34%
same,Population Tubulin-Different-Phenotype (%),[6],1.77% and 2.21%

# — ChEMBL document CHEMBL5724801, “EUbOPEN Chemogenomics Library - Multiplex” (2024)
